Drawing on ChEMBL document CHEMBL2062384, “Alkyne derivatives of isocoumarins as clickable activity-based probes for serine proteases” (Bioorg Med Chem, 2012), this text covers Activity for 10 molecules.

For assay [1], the species on record is Bos taurus. The assay is described as follows: Binding affinity to bovine chymotrypsin assessed as protein labeling at 2 uM measured after 15 mins by fluorescent scanning method. The procedure, abridged:
(§1)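 100 ng purified protease per lane; cathepsin G in 50 mM HEPES pH 7.4 with 100 mM NaCl, others in 50 mM phosphate pH 7.4. Optional 30 min pre-block (chymotrypsin 100 µM Ala-Ala-Phe-phosphonate, cathepsin G 1 mM PMSF, urokinase 100 µM DFP, elastase/trypsin 1 mM dichloroisocoumarin). Probe 2 µM, 15 min at room temperature. Then 30 min room-temperature click (25 µM TAMRA-PEG-N3, 50 µM THPTA, 1 mM CuSO4, 500 µM ascorbate), SDS-PAGE, scan ex 532/em 580 nm.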

The target of assay [2] is T1, Cathepsin G (Homo sapiens) (UniProt P08311).
T1 sequence (whole entry): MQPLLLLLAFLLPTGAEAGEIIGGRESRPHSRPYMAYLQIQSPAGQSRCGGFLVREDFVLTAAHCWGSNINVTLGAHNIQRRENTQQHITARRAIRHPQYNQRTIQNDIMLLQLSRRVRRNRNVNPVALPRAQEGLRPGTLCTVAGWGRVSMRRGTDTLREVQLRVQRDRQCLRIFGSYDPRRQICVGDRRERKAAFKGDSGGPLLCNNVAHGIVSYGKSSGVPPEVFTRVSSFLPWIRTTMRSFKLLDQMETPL
The assay can be described thus: Binding affinity to human cathepsin G assessed as protein labeling at 2 uM after 15 mins by fluorescent scanning method. Put shortly: as §1

The species entered for assay [3] is Sus scrofa. The assay can be described thus: Binding affinity to porcine pancreatic elastase assessed as protein labeling at 2 uM after 15 mins by fluorescent scanning method. The procedure, abridged: as §1
The species named for assay [4] is Bos taurus. The assay is described as follows: Binding affinity to bovine chymotrypsin assessed as protein labeling at 2 uM measured after 15 mins pretreated with 100 uM Ala-Ala-Phe-diphenyl phosphonate for 30 mins before compound addition by fluorescent scanning method. Put shortly:
as §1

For assay [5], the species on record is Sus scrofa. The assay can be described thus: Binding affinity to porcine pancreatic elastase assessed as protein labeling at 2 uM after 15 mins pretreated with 1 mM 3,4-dichloroisocoumarin for 30 mins before compound addition by fluorescent scanning method. Put shortly:
as §1

The subject of the next assay is lymphoma. The assay can be described thus: Binding affinity to porcine pancreatic elastase assessed as protein labeling at 2 uM after 15 mins in presence of mouse EL4 lymphoma cell lysate for protease spiking by fluorescent scanning method relative to total protein content. Type of assay: cell-free. The conditions noted are these: Sus scrofa. Put shortly: (§2)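 Protease spiked into EL4 mouse lymphoma lysate (RIPA, 30 min on ice, cleared by centrifugation; 1 mg/mL protein in 50 mM phosphate pH 7.4), optionally pre-blocked (urokinase 100 µM DFP). Labeled with 2 µM probe 15 min on ice. Click on ice 30 min with TAMRA-PEG-N3, THPTA, CuSO4, ascorbate; 12% or 15% SDS-PAGE, fluorescence scan ex 532/em 580 nm.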

Assay [6] is filed under the species Rattus norvegicus. The assay can be described thus: Binding affinity to 50 kDa Serine protease band in rat liver proteome assessed as protein labeling at 1 uM after 30 mins by fluorescent scanning method. The conditions noted are these: 0.5 uM, in the assay text read “at 0.5 uM” for “at 1 uM”. Put shortly:
(§3)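 Rat liver homogenate (70 µm strainer, 0.5% NP-40 substitute in PBS, 1 h on ice, 15,000 rpm spin), diluted to 1 mg/mL protein in 50 mM phosphate, pH 7.4; pretreated 30 min on ice with DMSO, TPCK (100 µM) or PMSF (1 mM), then IC probe. Cu(I) click with TAMRA-PEG-N3/THPTA/CuSO4/ascorbate, SDS-PAGE, fluorescence scan (ex 532/em 580 nm).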

Assay [7] is filed under the species Rattus norvegicus. The assay is described as follows: Binding affinity to 50 kDa Serine protease band in rat liver proteome assessed as protein labeling at 1 uM after 30 mins pre-treated with 100 uM TPCK for 30 mins before compound addition by fluorescent scanning method. As to conditions: 0.5 uM, in the assay text read “at 0.5 uM” for “at 1 uM”. The procedure, abridged:
as §3

The species entered for assay [8] is Rattus norvegicus. The assay can be described thus: Binding affinity to 50 kDa Serine protease band in rat liver proteome assessed as protein labeling at 1 uM after 30 mins pre-treated with serin eprotease inhibitor PMSF for 30 mins before compound addition by fluorescent scanning method. As to conditions: 0.5 uM, in the assay text read “at 0.5 uM” for “at 1 uM”. The procedure, abridged:
as §3

The target of assay [9] is Urokinase-type plasminogen activator (Homo sapiens) (UniProt P00749). The assay is described as follows: Binding affinity to urokinase-type plasminogen activator assessed as protein labeling at 2 uM after 15 mins by fluorescent scanning method. The procedure, abridged:
as §1

Another assay concerns the target Trypsin (Homo sapiens) (UniProt P07477+P07478+P35030). The assay is described as follows: Binding affinity to trypsin assessed as protein labeling at 2 uM after 15 mins by fluorescent scanning method. Type of assay: protein assay. Put shortly: as §1
In assay [10] the target is Urokinase-type plasminogen activator (Homo sapiens) (UniProt P00749). The assay is described as follows: Binding affinity to urokinase-type plasminogen activator assessed as protein labeling at 2 uM after 15 mins pretreated with 100 uM DFP for 30 mins before compound addition by fluorescent scanning method. Put shortly: as §1
Assay [11] addresses T1, Cathepsin G (Homo sapiens). The assay can be described thus: Binding affinity to human cathepsin G assessed as protein labeling at 2 uM after 15 mins in presence of mouse EL4 lymphoma cell lysate for protease spiking by fluorescent scanning method relative to total protein content. The format is cell-free. Put shortly: as §2
The target of assay [12] is Urokinase-type plasminogen activator (Homo sapiens) (UniProt P00749). The assay is described as follows: Binding affinity to urokinase-type plasminogen activator assessed as protein labeling at 2 uM after 15 mins in presence of mouse EL4 lymphoma cell lysate for protease spiking by fluorescent scanning method relative to total protein content. Type of assay: cell-free. The procedure, abridged:
as §2

For assay [13] the target is unchanged. The assay can be described thus: Binding affinity to urokinase-type plasminogen activator assessed as protein labeling at 2 uM after 15 mins pretreated with 100 uM DFP for 30 mins before compound addition in presence of mouse EL4 lymphoma cell lysate for protease spiking by fluorescent scanning method relative to total protein content. Type of assay: cell-free. Put shortly: as §2

The species named for assay [14] is Rattus norvegicus. The assay can be described thus: Binding affinity to 26 kDa Chymotrypsin in rat liver proteome assessed as protein labeling at 1 uM after 30 mins by fluorescent scanning method. The procedure, abridged:
as §3

The species entered for assay [15] is Rattus norvegicus. The assay is described as follows: Binding affinity to 26 kDa Chymotrypsin in rat liver proteome assessed as protein labeling at 1 uM after 30 mins pre-treated with 100 uM TPCK for 30 mins before compound addition by fluorescent scanning method. Put shortly: as §3
For assay [16], the species on record is Rattus norvegicus. The assay can be described thus: Binding affinity to 25 kDa Chymotrypsin in rat liver proteome assessed as protein labeling at 1 uM after 30 mins by fluorescent scanning method. Put shortly: as §3
Assay [17] is filed under the species Rattus norvegicus. The assay can be described thus: Binding affinity to 25 kDa Chymotrypsin in rat liver proteome assessed as protein labeling at 1 uM after 30 mins pre-treated with 100 uM TPCK for 30 mins before compound addition by fluorescent scanning method. Put shortly: as §3

Molecules are shown by their SMILES. The source made the active and inactive calls. The calls are words filed in the database; no cut-off is given here.

With `C#CCCC(=O)Nc1ccc2c(Cl)c(OC)oc(=O)c2c1`, the outcome (in the assay listed under Bos taurus [1]; in assay [2]; in the assay filed under Sus scrofa [3]) was Active. Moreover, the outcome in the assay filed under Bos taurus [4] and in the assay listed under Sus scrofa [5] was inactive. In the assay with lymphoma, the Activity is 0.007%.
In the case of `C#CCCOc1oc(=O)c2cc(N)ccc2c1Cl`, the outcome (in the assay listed under Rattus norvegicus [6]; in the assay listed under Rattus norvegicus [7]; in the assay listed under Bos taurus [1]; in [2]; in the assay listed under Sus scrofa [3]; in [9]) was Active. Further, the result on Trypsin (Homo sapiens) and in the assay listed under Sus scrofa [5] was Active. The outcome (in the assay listed under Rattus norvegicus [8]; in the assay listed under Bos taurus [4]; in assay [10]) was inactive. Besides, the Activity in assay [11] came out at 0.03%.
In the case of `C#CCCOc1oc(=O)c2cc(NC(=O)CNC(=N)N)ccc2c1Cl`, the outcome (in the assay filed under Bos taurus [1]; in the assay filed under Sus scrofa [3]; in assay [9]; at Trypsin (Homo sapiens); in [13]) was Active. Besides, the result in the assay filed under Bos taurus [4] and in the assay filed under Sus scrofa [5] was inactive. For the same molecule, the Activity in [12] was 0.03%.
For `C#CCCC(=O)Nc1ccc2c(Cl)c(OCCBr)oc(=O)c2c1`, the result (in the assay filed under Bos taurus [1]; in assay [2]; in the assay filed under Sus scrofa [3]) was Active. In addition, the outcome in the assay listed under Bos taurus [4] and in the assay filed under Sus scrofa [5] was inactive.
For `C#CCCOc1oc(=O)c2cc([N+](=O)[O-])ccc2c1Cl`, the outcome (in the assay listed under Bos taurus [1]; in the assay listed under Sus scrofa [3]; in assay [9]; at Trypsin (Homo sapiens); in the assay filed under Sus scrofa [5]) was Active. Besides, the outcome (in the assay listed under Bos taurus [4]; in assay [10]) was inactive.
As for `C#CCCOc1oc(=O)c2ccccc2c1Cl`, the result (in the assay filed under Bos taurus [1]; in assay [2]; in the assay filed under Sus scrofa [3]; in [9]; on Trypsin (Homo sapiens); in the assay listed under Rattus norvegicus [14]) was Active. Moreover, the outcome (in the assay filed under Bos taurus [4]; in assay [10]; in the assay filed under Rattus norvegicus [15]) was inactive.
Consider `C#CCCOc1oc(=O)c2cc(NC(=O)CN)ccc2c1Cl`, for which the result (in the assay listed under Bos taurus [1]; in assay [9]; at Trypsin (Homo sapiens)) was Active. The result in the assay filed under Bos taurus [4] was inactive.
As for `C#CCCOc1oc(=O)c2cc(NC(=O)c3ccccc3)ccc2c1Cl`, the result (in the assay filed under Bos taurus [1]; in [2]; in the assay listed under Rattus norvegicus [16]) was Active. The outcome in the assay listed under Bos taurus [4] and in the assay listed under Rattus norvegicus [17] was inactive.
On to `C#CCCC(=O)Nc1ccc2c(Cl)c(OCCSC(=N)N)oc(=O)c2c1`, for which the result (in the assay filed under Bos taurus [1]; in assay [9]; at Trypsin (Homo sapiens)) was Active. For the same molecule, the result in the assay listed under Bos taurus [4] was inactive.
With `C#CCCC(=O)Nc1ccc2c(Cl)c(OCCc3ccccc3)oc(=O)c2c1`, the result in the assay filed under Bos taurus [1] was Active. For the same molecule, the outcome in the assay filed under Bos taurus [4] was inactive.
